ChEMBL document CHEMBL1133606, “2-Carbomethoxy-3-aryl-8-bicyclo[3.2.1]octanes: potent non-nitrogen inhibitors of monoamine transporters” (J Med Chem, 2000)

Assays:
[1] = target: Sodium-dependent serotonin transporter (Homo sapiens, UniProt P31645); test: Inhibition of [3H]citalopram binding to the serotonin transporter in cynomolgus (macaca fascicularis) monkey caudate putamen.; type: tissue-based, Cercopithecidae; details: target entry is the homologue from another species
Method in brief: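 Caudate-putamen membranes at 4 mg original wet tissue/mL final, competition vs 1 nM [3H]citalopram in 50 mM Tris·HCl pH 7.4 with 100 mM NaCl, 7–14 drug concentrations, 2 h at 0–4 °C. Filtration on 0.1% polyethyleneimine-presoaked filters, scintillation counting with cpm converted to dpm. Nonspecific binding with 1 μM fluoxetine. IC50 by EBDA, mean of triplicate experiments.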

[2] = target: Monoamine transporters; serotonin & dopamine (UniProt P31645+Q01959); test: Selectivity, ratio of binding to serotonin transporter (SERT) and dopamine transporter (DAT); type: protein assay; details: Cercopithecidae
Method in brief: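 Ratio computed as IC50 at SERT ([3H]citalopram binding) divided by IC50 at DAT ([3H]WIN 35,428 binding), both measured in caudate-putamen membranes.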

Monoamine transporters; serotonin & dopamine, sequence (P31645 whole entry, looked up): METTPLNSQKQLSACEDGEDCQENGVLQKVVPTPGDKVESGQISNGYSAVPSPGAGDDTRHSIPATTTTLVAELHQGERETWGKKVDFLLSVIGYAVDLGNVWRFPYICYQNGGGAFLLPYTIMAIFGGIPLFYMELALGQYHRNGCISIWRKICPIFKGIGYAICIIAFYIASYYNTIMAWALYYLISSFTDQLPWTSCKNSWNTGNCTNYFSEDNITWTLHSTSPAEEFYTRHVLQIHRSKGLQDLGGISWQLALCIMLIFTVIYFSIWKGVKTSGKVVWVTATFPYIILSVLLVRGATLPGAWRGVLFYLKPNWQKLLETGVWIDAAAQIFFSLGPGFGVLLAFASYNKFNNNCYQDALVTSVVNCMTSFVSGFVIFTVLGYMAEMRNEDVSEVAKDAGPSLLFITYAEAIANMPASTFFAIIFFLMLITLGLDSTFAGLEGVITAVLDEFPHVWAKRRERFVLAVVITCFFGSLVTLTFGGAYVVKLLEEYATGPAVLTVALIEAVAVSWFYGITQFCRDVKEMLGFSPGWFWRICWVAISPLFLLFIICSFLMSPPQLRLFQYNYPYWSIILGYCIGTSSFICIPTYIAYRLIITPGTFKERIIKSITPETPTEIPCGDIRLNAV
Monoamine transporters; serotonin & dopamine, sequence (Q01959 whole entry, looked up): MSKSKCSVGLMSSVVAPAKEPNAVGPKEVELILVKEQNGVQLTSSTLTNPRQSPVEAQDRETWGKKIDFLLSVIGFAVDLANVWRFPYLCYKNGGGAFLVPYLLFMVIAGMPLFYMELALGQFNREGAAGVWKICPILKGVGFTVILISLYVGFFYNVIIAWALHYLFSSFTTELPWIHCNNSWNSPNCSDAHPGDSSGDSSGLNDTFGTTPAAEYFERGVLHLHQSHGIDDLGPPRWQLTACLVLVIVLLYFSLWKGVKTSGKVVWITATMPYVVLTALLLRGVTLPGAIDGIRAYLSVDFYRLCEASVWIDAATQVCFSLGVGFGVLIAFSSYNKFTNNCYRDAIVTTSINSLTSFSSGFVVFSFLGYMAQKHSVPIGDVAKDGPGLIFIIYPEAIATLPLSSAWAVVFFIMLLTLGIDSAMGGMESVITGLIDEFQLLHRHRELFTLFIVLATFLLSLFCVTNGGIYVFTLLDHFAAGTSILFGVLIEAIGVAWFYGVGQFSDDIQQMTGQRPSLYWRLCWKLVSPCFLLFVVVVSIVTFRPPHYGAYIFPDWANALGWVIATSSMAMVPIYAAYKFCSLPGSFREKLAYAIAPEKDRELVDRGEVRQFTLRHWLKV
Sodium-dependent serotonin transporter, sequence (P31645 whole entry): as the sequence (P31645 whole entry, looked up) above

SMILES | IC50 [1] | Selectivity [2] | IC50 ([1]; read-out: IC50) [nM]
COC(=O)[C@H]1C(c2ccc3ccccc3c2)CC2CCC1N2C (stereo partly specified) | 5.95 nM | 10 | 
COC(=O)C1=C(c2ccc3ccccc3c2)CC2CCC1C2 (stereo unspecified) | 1310 nM | 119 | 
COC(=O)[C@@H]1C2CCC(C2)C[C@@H]1c1ccc2ccccc2c1 (stereo partly specified) | 60 nM | 2 | 
COC(=O)c1ccccc1-c1ccc2ccccc2c1 | 10000 nM | 69 | 
COC(=O)c1ccccc1-c1ccccc1 |  |  | > 70000
COC(=O)c1ccccc1C(=O)OC [DIMETHYL PHTHALATE] |  |  | > 100000
COC(=O)c1ccccc1-c1ccc(F)cc1 |  | 2 | 33000
COC(=O)[C@H]1C2CCC(C2)C[C@@H]1c1ccc2ccccc2c1 (stereo in doubt; 9b) [listing 1 of 2 here] |  | 4 | 
COC(=O)C1C(c2ccc(Cl)c(Cl)c2)CC2CCC1N2C (stereo in doubt; 12a) [listing 1 of 2 here] |  | 2 | 
COC(=O)[C@H]1C2CCC(C2)C[C@@H]1c1ccc2ccccc2c1 (stereo in doubt; 8b) [listing 1 of 2 here] | 807 nM |  | 
COC(=O)C1=C(c2ccc(Cl)c(Cl)c2)CC2CCC1N2C (stereo unspecified) |  | 723 | 
COC(=O)C1=C(c2ccccc2)CC2CCC1C2 (stereo unspecified) |  |  | > 10000
COC(=O)C1C(c2ccc(Cl)c(Cl)c2)CC2CCC1N2C (stereo in doubt; 12a) [listing 2 of 2 here] | 2 nM |  | 
COC(=O)[C@H]1C2CCC(C2)C[C@@H]1c1ccc2ccccc2c1 (stereo in doubt; 9b) [listing 2 of 2 here] | 64 nM |  | 
COC(=O)[C@@H]1C2CCC(C2)CC1c1ccc2ccccc2c1 (stereo partly specified) | 106 nM | 4 | 
COC(=O)[C@H]1C2CCC(C2)C[C@@H]1c1ccc(Cl)c(Cl)c1 (stereo in doubt; 9a) [listing 1 of 2 here] | 180 nM |  | 
COC(=O)C1C(c2ccc3ccccc3c2)CC2CCC1N2C (stereo unspecified) | 2.19 nM | 4 | 

SMILES | IC50 [1] | Selectivity [2] | IC50 ([1]; read-out: IC50) [nM]
COC(=O)C1C2CCC(C2)CC1c1ccccc1 (stereo unspecified) |  | 25 | > 20000
COC(=O)[C@H]1C2CCC(C2)C[C@@H]1c1ccc(Cl)c(Cl)c1 (stereo in doubt; 7a) [listing 1 of 2 here] |  | 3 | 
COC(=O)[C@H]1C2CCC(C2)C[C@@H]1c1ccc(Cl)c(Cl)c1 (stereo in doubt; 9a) [listing 2 of 2 here] |  | 14 | 
COC(=O)C1C(c2ccc(Cl)c(Cl)c2)CC2CCC1N2C (stereo in doubt; 13a) [listing 1 of 2 here] | 358 nM |  | 
COC(=O)[C@H]1C2CCC(C2)C[C@@H]1c1ccc2ccccc2c1 (stereo in doubt; 8b) [listing 2 of 2 here] |  | 67 | 
COC(=O)C1=C(c2ccc(Cl)c(Cl)c2)CC2CCC1C2 (stereo unspecified) |  | 726 | 
COC(=O)[C@@H]1C2CCC(C2)C[C@@H]1c1ccc(Cl)c(Cl)c1 (stereo partly specified) | 650 nM | 46 | 
COC(=O)[C@H]1C2CCC(C2)C[C@@H]1c1ccc(Cl)c(Cl)c1 (stereo in doubt; 7a) [listing 2 of 2 here] | 33 nM |  | 
COC(=O)[C@H]1[C@@H](c2ccc(F)cc2)C[C@H]2CC[C@H]1N2C (stereo in doubt; 13c) | 12200 nM |  | 
COC(=O)C1=C(c2ccc(F)cc2)CC2CCC1C2 (stereo unspecified) | 35400 nM | 91 | 
COC(=O)C1=C(c2ccc(F)cc2)CC2CCC1N2C (stereo unspecified) |  | 20 | 7990
COC(=O)c1ccccc1-c1ccc(Cl)cc1 |  | 68 | 46000
COC(=O)C1=C(c2ccc3ccccc3c2)CC2CCC1N2C (stereo unspecified) |  | 38 | 109
COC(=O)C1C(c2ccc(Cl)c(Cl)c2)CC2CCC1N2C (stereo in doubt; 13a) [listing 2 of 2 here] |  | 179 | 
COC(=O)C1C(c2ccc(Cl)c(Cl)c2)CC2CCC1N2C (stereo in doubt; 14a) |  | 68 | 
COC(=O)C1=C(c2ccccc2)CC2CCC1N2C (stereo unspecified) | Not Active |  | 
